Bioassay records as filed in PubChem BioAssay.
Measles CPE: compounds protecting cells from measles virus cytopathic effect, primary screen, measles RdRp inhibitor project, single point, MLSMR library, absorbance; Measles virus-infected cells, CPE protection; protection (pct of control), % at 4 µM; actives 1.5% (n = 140,000); AID 841, 2007; in the data active means protection mostly above about 24%, no sharp cut-off; inactive means mostly below about 26%
IL1B NFkB inh: inhibitors of IL-1B driven NFkB p65 nuclear import, primary screen, imaging, HUVEC, IL-1B stimulus, high-content imaging. HUVEC IL-1B NFkB p65 nuclear translocation imaging. inhibition, % at 2 µM. actives 0.43% (n = 94,000). AID 796, 2007;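 active means inhibition above about 30% together with a positive call from visual inspection of the well image, limit read from the data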;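 further: nuclear over cytoplasmic p65 intensity ratio measured by imaging; 0% = IL-1B stimulated DMSO wells and 100% = unstimulated DMSO wells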
FAK blocker: FAK kinase inhibitors, primary screen, biochemical | Focal adhesion kinase 1 (Homo sapiens), Q05397 | biochemical FAK kinase activity assay | inhibition, %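 (tested at 7 µM)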 | actives 0.84% (n = 97,000); in the data active means inhibition above about 19%;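 further: 0% = DMSO and 100% = reference compound high control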
Target sequence (Q05397 whole entry, looked up): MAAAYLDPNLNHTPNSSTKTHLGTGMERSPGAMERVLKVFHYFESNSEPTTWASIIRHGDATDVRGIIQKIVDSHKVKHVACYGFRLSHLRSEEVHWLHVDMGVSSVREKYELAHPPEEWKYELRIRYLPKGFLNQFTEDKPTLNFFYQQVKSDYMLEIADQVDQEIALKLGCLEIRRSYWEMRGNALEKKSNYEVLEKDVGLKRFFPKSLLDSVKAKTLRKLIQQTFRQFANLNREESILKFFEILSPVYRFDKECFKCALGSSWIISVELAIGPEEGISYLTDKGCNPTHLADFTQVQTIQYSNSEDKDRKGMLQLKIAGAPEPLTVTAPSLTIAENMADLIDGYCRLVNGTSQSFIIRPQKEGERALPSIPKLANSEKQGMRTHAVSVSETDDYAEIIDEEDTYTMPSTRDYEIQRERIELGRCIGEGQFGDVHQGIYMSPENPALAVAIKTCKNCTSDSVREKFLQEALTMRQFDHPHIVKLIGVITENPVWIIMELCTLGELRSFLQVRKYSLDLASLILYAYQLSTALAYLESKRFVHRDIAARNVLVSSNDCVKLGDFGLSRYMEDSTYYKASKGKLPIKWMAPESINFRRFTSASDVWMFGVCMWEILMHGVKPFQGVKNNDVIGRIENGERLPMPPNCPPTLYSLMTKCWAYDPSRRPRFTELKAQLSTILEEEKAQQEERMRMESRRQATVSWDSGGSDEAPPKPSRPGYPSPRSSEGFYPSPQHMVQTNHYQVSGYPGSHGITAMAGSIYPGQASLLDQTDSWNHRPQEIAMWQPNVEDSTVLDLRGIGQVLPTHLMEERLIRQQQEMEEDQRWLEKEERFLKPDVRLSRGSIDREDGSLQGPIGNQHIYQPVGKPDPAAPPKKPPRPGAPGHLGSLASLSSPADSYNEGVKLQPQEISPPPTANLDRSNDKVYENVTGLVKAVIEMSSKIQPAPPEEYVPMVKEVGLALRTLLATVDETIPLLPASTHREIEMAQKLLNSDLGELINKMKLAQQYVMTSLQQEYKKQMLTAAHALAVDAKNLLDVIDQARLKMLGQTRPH
Rev-RRE block: HIV-1 Rev-RRE binding inhibitors, primary screen, biochemical, FRET, protein-RNA interaction | P05866 | Rev peptide-RRE RNA binding | actives 0.79% (n = 97,000) | inhibition, % at 8 µM;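 active means inhibition above the screen-wide mean plus 3 SD, cut at about 35% in these data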;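 further: 0% = median DMSO wells and 100% = median Neomycin B control wells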
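Assay system: Labelled RRE RNA duplex and labelled Rev peptide | Times: 5 min preincubation and 15 min binding, 25 °C | Detection: FRET, ex 480 nm, em 540 and 671 nm | Evaluation: % inhibition of FRET ratio versus controls | Benchmarks: DMSO wells as 0% and neomycin B wells as 100% inhibition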
HUVEC tox IL1B: cytotoxicity in IL-1B stimulated HUVEC, primary screen, cytotoxicity control for IL-1B NFkB translocation project, imaging, Hoechst nuclear count, IL-1B stimulus; HUVEC cell count loss; cell count reduction, % at 2 µM; actives 0.41% (n = 94,000);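 active means cell count reduction more than 3 SD above the screen-wide mean, cut at about 70% in these data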;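 further: normalized per plate to untreated control cells as the no-loss baseline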
NFkB transloc pot: enhancers of NFkB p65 translocation in HUVEC – imaging, IL-1B stimulus, high-content imaging, primary screen. actives 0.3% (n = 94,000). activation, % at 2 µM. HUVEC IL-1B NFkB p65 nuclear translocation imaging. AID 819, 2007;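 active means activation above 40%, about the mean plus 3 SD, also judged a hit on visual image review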;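 further: percent activation is computed from the nuclear over cytoplasmic p65 intensity ratio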
The depositor's hits bear a star; · = not tested or not shown; ! = a repeat was not active; [ ] = another dose, or the depositor's remark. Hits are enriched below; roughly 3.3% of the tested compounds scored in any of these assays.

SMILES | Measles CPE | IL1B NFkB inh | FAK blocker | Rev-RRE block | HUVEC tox IL1B | NFkB transloc pot
COCCNC(=O)c1ccc(NC(C)=O)cc1 | 52* | -14 | 0 | 0 | -14 | 14
CCn1c2ccc(Cl)cc2c2nc3ccccc3nc21 | 13 | -8 | -1 | 9 | -6 | 8
O=C(COC(=O)CCCNC(=O)c1ccc(Cl)cc1)NC1CC1 | 48* | -6 | -5 | 0 | -7 | 5
CCc1ccc(NC(=S)NC(=O)CC(C)C)cc1 | 11 | · | · | · | · | ·
COc1ccc(C2C=C(c3ccccc3)Nc3nc(CCCO)nn32)cc1 (stereo not given) | 16 | -21 | 10 | 40* | 12 | 21
O=C(CCc1[nH]c2ccccc2c1Sc1ccccc1)NCCO | 5 | · | · | · | · | ·
CN(C)S(=O)(=O)c1ccc(NC(=O)N2CCN(c3ccccc3)CC2)cc1 | 40* | -3 | 2 | 5 | 33 | 3
Cc1cccc(S(=O)(=O)c2c(N)n(Cc3ccco3)c3nc4ccccc4nc23)c1 | 21 | -5 | 0 | 74* | 9 | 5
CN1C(=O)c2ccc(NC(=S)NC(=O)C(C)(C)C)cc2C1=O | 7 | · | · | · | · | ·
Cc1ccccc1N1C(=O)N(c2cccc(C(F)(F)F)c2)C2CS(=O)(=O)CC21 (stereo not given) | 6 | -73 | 3 | 1 | -9 | 73*
Cc1cc(C)c(C(=O)Nc2ccc(Br)c(C(F)(F)F)c2)c(C)c1 | 22 | · | · | · | · | ·
COC(=O)CSc1nc2ccccc2nc1SCC(=O)OC | 5 | -3 | 3 | 6 | -65 | 3
Cn1c(=O)c2ncn(CC(=O)N/N=C/c3ccco3)c2n(C)c1=O | 23 | · | · | · | · | ·
N#CC1=C(N)SC(N)=C(C#N)C1CCc1ccccc1 | 8 | -14 | 0 | 79* | -8 | 14
Cc1ccc(OCC(=O)N(Cc2ccccc2)C2CCS(=O)(=O)C2)c([N+](=O)[O-])n1 (stereo not given) | 37* | · | · | · | · | ·
COCCCn1c(N)c(-c2nc3ccccc3n2C)c2nc3ccccc3nc21 | 6 | -11 | 0 | 58* | -13 | 11
COc1cc(OC)cc(C(=O)Nn2cc(C(=O)Nc3c(F)cccc3F)c3ccccc3c2=O)c1 | 7 | · | · | · | · | ·
COC(=O)c1cc2c(cc1NC(=O)CSCCc1ccccn1)OCO2 | 17 | · | · | · | · | ·
COC(=O)C(C)Sc1ccc2nnc(-c3ccc(F)cc3)n2n1 (stereo not given) | 7 | 1 | 6 | 4 | 6 | -1
CC(C)CCn1c(CN2CCN(Cc3ccccc3)CC2)nc2c1c(=O)[nH]c(=O)n2C | 41* | -34 | 0 | -6 | -20 | 34
COc1cccc(C(=O)CN(C(=O)c2ccc(Cl)cc2Cl)N2C(=O)c3ccccc3C2=O)c1 | 10 | · | · | · | · | ·
CCOC(=O)C1=C(CSc2nc3c(cc2C#N)CN(C)CC3)OC(N)=C(C#N)C1c1ccncc1 (stereo not given) | 3 | · | · | · | · | ·
C=CCOc1c(CNn2nnnc2N)cccc1OC | 42* | -7 | -1 | 3 | -5 | 7
Cc1ccc(OCC(=O)N2CCCCCC2)c(C)c1 | 25 | -21 | 4 | -5 | 86* | 21
CCN(CC)c1ccc2cc(-c3nnc(-c4ccccc4)o3)c(=O)oc2c1 | 2 | -8 | 0 | 141*[fluorescence artefact?] | -6 | 8
SMILES | Measles CPE | IL1B NFkB inh | FAK blocker | Rev-RRE block | HUVEC tox IL1B | NFkB transloc pot
Cc1cc(S(=O)(=O)N2CCN=C2c2ccccc2)c(Cl)cc1Cl | 5 | · | · | · | · | ·
CCOc1ccccc1NC(=S)/C(=C(\[O-])c1ccc2c(c1)OCCO2)[n+]1ccc(CC)cc1 | 28* | -7 | -2 | 5 | -8 | 7
CCCCn1c(N)c(S(=O)(=O)c2ccc(C)cc2)c2nc3ccccc3nc21 | 9 | · | · | · | · | ·
CCOCc1cn(CC(=O)c2ccc(Cl)cc2)c(C)nc1=N | 2 | 5 | -1 | -3 | 81* | -5
Cc1oc(-c2ccccc2)cc1C(=O)Nc1cccc(C(=O)O)c1 | 11 | -22 | -2 | 3 | -17 | 22
COc1cc(/C=C/C(=O)NC(C)C)ccc1OCc1ccccc1 | 88* | · | · | · | · | ·
O=C(Cn1cnc2c(oc3ccccc32)c1=O)NCc1ccccc1 | 10 | -10 | 1 | 0 | -7 | 10
O=C1CCNc2cc3ccccc3cc21 | 19 | 2 | 10 | 44* | -42 | -2
O=C(c1ccco1)N1CCN(C(=O)C(Cc2ccccc2)NS(=O)(=O)c2cccs2)CC1 (stereo not given) | 24 | -10 | 0 | 0 | -18 | 10
CNc1ncc(Cc2ccccc2)s1 | 7 | · | · | · | · | ·
Nc1nc(CN2CCN(c3ccccc3)CC2)nc(N2CCCc3ccccc32)n1 | 87* | -8 | 0 | 6 | 5 | 8
CCNC(=S)N1CCN(CCN=CC2=C(O)CC(c3ccco3)CC2=O)CC1 (stereo not given) | 6 | 8 | -1 | 4 | 4 | -8
NC(=O)c1ccsc1NC(=O)c1cccs1 | · | -18 | 28* | 11 | -4 | 19
Cn1c(=O)c2c(-c3ccccc3)n(Cc3ccccn3)cc2n(C)c1=O | 6 | -2 | -2 | 10 | -7 | 2
COc1cc(OC)cc(-c2cc3nc(C)cc(N4CCN(C(=O)c5ccco5)CC4)n3n2)c1 | 5 | -42 | 4 | 0 | 2 | 43*
CC(=O)Nc1nc(C)c(C(C)=O)s1 | 10 | -25 | 0 | 4 | -19 | 25
CC(Cc1cccs1)NC(=O)Nc1ccc(Cl)c(Cl)c1 (stereo not given) | 2 | -9 | 11 | 7 | -28 | 9
Cc1ccc(S(=O)(=O)NCc2ccc(C(=O)N(C)CCC#N)cc2)cc1 | 6 | 2 | 2 | 2 | -61 | -2
C=CCSc1nnc2c(n1)OC(c1ccco1)Nc1ccccc1-2 (stereo not given) | 3 | · | · | · | · | ·
Cc1ccc2nc(NC(=O)CSc3nnc(C)c(=O)n3N)sc2c1 | 8 | · | · | · | · | ·
COC(=O)c1ccc(Cl)c(NC(=O)CN2CCN(Cc3ccccc3)CC2)c1 | 36* | 4 | 0 | 3 | -2 | -4
Cc1ccc(Nc2nc(-c3c(C)nc4ncccn34)cs2)cc1 | 12 | 24 | 0 | 1 | 36 | -24
COC(=O)c1ccc(N2C(=O)CC(N(C)CCc3ccc(OC)c(OC)c3)C2=O)cc1 (stereo not given) | 138* | 1 | 2 | 1 | -1 | -1
COc1cc(OC)c2c(OC)cccc2n1 | 92* | · | · | · | · | ·
COc1cc(CC(=O)N/N=C/c2ccc([N+](=O)[O-])cc2)c([N+](=O)[O-])cc1OC | 11 | · | · | · | · | ·
CCOC(=O)C1C(=O)Nc2nc(C)nn2C1c1ccccc1 (stereo not given) | 17 | -84 | -7 | -2 | 10 | 84*
